This is a sample that favours compounds with a hit; in the whole collection about 3.2% have one here.
DAX1 inh-1: inhibitors of DAX1 repression of SF-1 activated StAR promoter; HEK293T StAR-luciferase reporter, SF-1/DAX-1 repression relief; inhibition, % at 6.8 µM; 370,000 compounds, 1.1% hits; AID 652010;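 active = inhibition above the mean over all tested compounds plus 3 SD, cut at about 3.6% in these data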;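 note: 0% = DAX-1 cells with DMSO and 100% = cells lacking DAX-1 with DMSO; higher inhibition means more luminescence from relief of DAX-1 repression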
JMJD2C inh: blocks human GASC-1 demethylase activity | GST-JMJD2C(1-420) H3K9me3 demethylation, DELFIA europium | inhibition, % at 2.35 µM | 330,000 compounds, 0.069% hits | AID 2099;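 active = more than half of a compound's replicate wells show inhibition beyond 50%, single wells judged on their own value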;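 note: signal counts dimethyl H3K9 product captured on neutravidin plate; 0% = median of DMSO wells and 100% = 0.3 times that DMSO median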
DAX1 inh-2: NR0B1 (DAX1) inhibition | AID 504766 | P51843 | HEK293 Gal4-DAX1 luciferase reporter, luminescence | inhibition, % at 6.75 µM | 340,000 compounds, 0.99% hits;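 active = inhibition above the mean over all tested compounds plus 3 SD, cut at about 4.2% in these data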;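 note: 0% = DAX1-transfected cells with DMSO and 100% = empty-vector control cells with DMSO; inhibition shows as a rise in luminescence from relieved DAX1 repression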
NR2E3 ag-1: activates human photoreceptor nuclear receptor NR2E3 | inhibition of corepressor binding, % at 4.78 µM | 320,000 compounds, 0.12% hits | Q9Y5X4 | GST-NR2E3/biotin-RetCOR TR-FRET, 1536-well;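 active = percent inhibition above the cutoff of mean plus 3 SD of all tested compounds, set per screening campaign, cut at about 20% in these data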;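 note: 0% = DMSO wells and 100% = biotin wells as full block of FRET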
Target sequence (Q9Y5X4 whole entry, looked up): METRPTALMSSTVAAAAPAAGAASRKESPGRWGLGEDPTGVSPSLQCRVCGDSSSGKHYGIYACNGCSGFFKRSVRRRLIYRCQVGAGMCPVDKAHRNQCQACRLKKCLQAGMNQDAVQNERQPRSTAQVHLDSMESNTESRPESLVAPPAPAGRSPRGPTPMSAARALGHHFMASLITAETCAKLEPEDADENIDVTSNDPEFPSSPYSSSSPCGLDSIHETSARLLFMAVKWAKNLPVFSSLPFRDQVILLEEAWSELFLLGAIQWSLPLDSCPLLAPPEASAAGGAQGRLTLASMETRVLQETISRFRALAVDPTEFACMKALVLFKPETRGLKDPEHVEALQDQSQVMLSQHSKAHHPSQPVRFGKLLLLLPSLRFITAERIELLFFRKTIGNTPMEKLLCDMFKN
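System: GST-NR2E3 and biotin-RetCOR proteins; probe or stimulus: 7 nM biotin-RetCOR; doses: compound at 4.8 µM, single dose; schedule: Compound–protein incubation for 5 h at 4 °C; detection: time-resolved FRET; read-out: percent inhibition; controls: biotin wells as high control, 0.6% DMSO wells as low control; format: 1536-well plates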
SMARCA2 activ: activators of SMARCA2 function; activation, % at 9.1 µM; MG213 cells, MMTV-luciferase reporter, dexamethasone, overnight; 370,000 compounds, 1% hits; in the data active = activation above about 7.8%;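 note: 0% = vehicle wells and 100% = reference activator wells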
NR2E3 ag-2: human photoreceptor-specific nuclear receptor agonism. Q9Y5X4. CHO-S Gal4-NCOR/VP16-NR2E3 two-hybrid, luciferase. inhibition of corepressor binding, % at 3.98 µM. 360,000 compounds, 0.35% hits;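 active = inhibition above the mean of all tested compounds plus 3 SD, cut at about 70% in these data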;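 note: 0% = DMSO with NR2E3 transfected cells and 100% = cells lacking NR2E3 construct; higher means lower luciferase signal from less NR2E3 corepressor binding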
Starred values were filed as active, the others as inactive; · = no result given.

SMILES	DAX1 inh-1	JMJD2C inh	DAX1 inh-2	NR2E3 ag-1	SMARCA2 activ	NR2E3 ag-2
COc1ccc(C(=O)OCCN(C)C2CN(Cc3cn(Cc4ccccc4Cl)nn3)S(=O)(=O)C2)cc1OC (stereo not drawn)	-2	·	·	·	-1	·
Cc1occc1C(=O)N/N=C/C=C/c1ccc(N(C)C)cc1	3.8*	-4	1	-8	8	-60
CN(C)[C@@H]1CCN(c2ccc3c(c2)O[C@H]2CCN(C2)S3(=O)=O)C1	-1	·	·	·	4	·
Cn1c2ccccc2n2c(=O)cc(-c3ccccc3)c(C#N)c12	0	1	5.4*	2	0	-24
COc1ccc(N2CCN(CCNS(=O)(=O)c3ccc(Br)s3)CC2)cc1	-2	·	·	·	-2	·
CC(C)(C)c1ccc(-c2noc(CCC(=O)N3CCOCC3)n2)cc1	2	-22	-1	-6	-5	-21
O=S(=O)(NCCCc1ccccc1)c1ccc(Cl)cc1	0	1	-1	-2	-6	-5
CCOC(=O)/C(=N/Nc1ccc(Br)cc1)N1CC(C)OC(C)C1 (stereo not drawn)	0	·	0	·	-2	41
CC(CNC(=O)CCc1nnc(CCC2CCCCC2)o1)c1ccccc1 (stereo not drawn)	0	-21	5.6*	1	0	-14
O=Cc1ccc(-n2cncn2)cc1	0	-5	-1	2	-1	-12
Cc1ccc(NC(=O)c2sc3nc(CCl)[nH]c(=O)c3c2C)c(C)c1	3.7*	·	-1	·	6	-71
CC(=O)OC[C@]12CC[C@H]3[C@@](C)(CC[C@H]4C(C)(C)CCC[C@]34C)[C@@H]1C[C@H](C1=CC(=O)O[C@H]1OC(C)=O)O2	·	5	·	·	·	·
C=CCN1C(=O)/C(=C/c2ccc(OCC(=O)O)cc2)S/C1=N/c1nccs1	1	7	-1	1	2	-22
Cc1nn(Cc2ccccc2)c(Cl)c1C(=O)NCCc1ccccc1	3.8*	5	1	0	7	-121
COc1ccc(Cn2ccc3ccc(-c4ccc5ccn(C(=O)C6CCC6)c5c4)cc32)cc1	-1	·	·	·	0	·
COC(=O)[C@]12C[C@H](CC(=O)N3CCSCC3)C(=O)N(Cc3cccc4ccccc34)C1=C[C@H](C(C)C)O[C@@H]2C1CC1	-1	·	·	·	-4	·
CN1C(=O)C[C@@](C#N)(C(=O)Nc2nc3ccc(F)cc3s2)[C@H]1c1ccccc1	-1	·	·	·	-2	·
CCCN1CCS(=O)(=O)N(Cc2cn(Cc3ccc(C)cc3)nn2)C(C(=O)OC)C1 (stereo not drawn)	0	·	·	·	5	·
COc1ccc(S(=O)(=O)NCc2cccnc2)cc1NC(=O)c1ccccc1	0	2	5.3*	3	0	-26
CN1[C@H](Cc2ccccc2)COc2cc(N3CCSCC3)ccc2S1(=O)=O	-2	·	·	·	-5	·
O=C(N/N=C/c1ccc2c(c1)OCO2)c1ccc2c(c1)OCO2	4.0*	0	1	-5	2	-74
C=C1C(=O)CC2=C1[C@](Cc1ccc(F)cc1)(C(=O)OC)N(C(=O)c1ccccc1)C2	-1	·	·	·	-4	5
O=C(Nc1nnc(C2CC2)s1)c1cccs1	3.8*	1	0	2	4	-62
O=C(NCc1ccccc1)C1COc2ccccc2O1 (stereo not drawn)	1	5	-1	1	1	-31
COc1ccc(CS(=O)(=O)/C(Cl)=C(/Cl)C(=O)Nc2ccc(OC)nc2)cc1	·	18	-4	-3	·	74*
SMILES	DAX1 inh-1	JMJD2C inh	DAX1 inh-2	NR2E3 ag-1	SMARCA2 activ	NR2E3 ag-2
Cc1cc(N2CCOCC2)ccc1/C=C1\SC(=O)N(C(C)C)C1=O	0	6	5.6*	-3	1	-31
CC1=C(C(=O)OCCc2ccccc2)C(c2ccsc2)NC(=O)N1C (stereo not drawn)	-1	-12	4.5*	0	-4	-20
O=Cc1cccn1-c1cccnc1	0	10	0	2	7.9*	-19
CC(OC(=O)CCC(=O)c1cccs1)C(=O)Nc1ccccc1[N+](=O)[O-] (stereo not drawn)	0	-10	1	8	0	10
Cc1ccc(S(=O)(=O)Oc2cccc(N3C(=O)C4CC=CCC4C3=O)c2)cc1 (stereo not drawn)	0	-6	8.0*	-1	-2	-12
COc1ccc(N/N=C(\C#N)C(=N)N2CCOCC2)cc1	3	-4	5.3*	-1	-2	-25
COC(=O)c1ccc(Cn2ccc3ccc(-c4ccc5ccn(C(=O)C6CCCCC6)c5c4)cc32)cc1	0	·	·	·	-1	·
CCCCN(CCCC)CCNC(=O)c1cn(CC)c2ccc(S(=O)(=O)N3CCCC3)cc2c1=O	4.5*	-4	1	3	0	16
C=CCNC(=O)NC[C@@]1(C(=O)OC)CC(=O)N(C)[C@@H]1c1ccccc1	1	·	·	·	-3	·
COc1ccc(-c2cc3ccc(OC)cc3cn2)cc1	4.2*	2	1	4	7	-192
CC1(C)Cc2nc3sc(C(=O)NCCCO)c(N)c3cc2CS1	1	5	5.0*	-1	-1	3
O=C1CC(NS(=O)(=O)c2cccnc2)CN1c1ccc(F)cc1 (stereo not drawn)	3.9*	-13	0	-3	0	21
CC(C)n1c(CCC(=O)O)ccc1-c1ccccc1	0	-2	4.3*	-2	1	5
C[C@@H]1COc2cccc(N3CCSCC3)c2S(=O)(=O)N1C	-1	·	·	·	4	·
O=C(NCc1ccco1)c1ccc(-c2ccccc2Cl)o1	1	-10	7.0*	2	-1	-6
COC(=O)c1ccccc1NC(=O)COC(=O)C1CCCCC1	0	-6	4.4*	-2	2	8
Nc1ccc(-c2nc3ccc(N)cc3s2)cc1	1	-10	-1	1	1	-74
CCN(CC)CCNC(=O)c1cc2c(-c3ccc(Cl)cc3)nn(C)c2s1	2	17	2	4	11*	-6
COc1ccc(-c2cc(C(=O)NN=Cc3cccn3C)[nH]n2)cc1	0	·	·	·	1	·
COC(=O)c1ccc2nc(-c3ccc(C)cc3)c(CC3CCCCC3)n2c1	3.9*	·	·	·	1	-54
CCOC(=O)N1CCN(C(=O)C[C@H]2C[C@@]3(C(=O)OC)C(=C[C@H](C4CCCC4)O[C@@H]3C)N(Cc3ccco3)C2=O)CC1	0	·	·	·	-3	·
O=C(C1CCCN1S(=O)(=O)c1ccc(Br)s1)N1CCN(c2ccccc2)CC1 (stereo not drawn)	-1	·	·	·	-2	·
Cc1noc(C)c1C(=O)OCC(=O)c1c[nH]c2ccccc12	-1	-64	-1	4	3	18
CCCSc1nnc(-c2ccco2)n1C	0	·	·	·	-2	·
